Assay results taken from ChEMBL document CHEMBL2062453, “Lead optimization through VLAK protocol: new annelated pyrrolo-pyrimidine derivatives as antitumor agents” (2012).

Experiments:
Assay type in all cases: functional
HL-60(TB) = assay: Cytotoxicity against human HL-60(TB) cells after 48 hrs by SRB assay; details: HL-60, 48 h
Summary of the method: (§1)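 NCI 60-line five-dose screen. Cells are grown in RPMI 1640 with 5% FBS and 2 mM glutamine, plated at 5000–40,000 cells/well, and preincubated 24 h at 37 °C in 5% CO2. Compound is dissolved in DMSO and given at five concentrations (10-fold or ½-log dilutions) for 48 h. Cells are TCA-fixed (HL-60(TB), suspension: 16% final; HOP92, adherent: 10% final), SRB-stained and read at 515 nm. GI50 comes from [(Ti−Tz)/(C−Tz)]×100 = 50.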

MOLT-4 = assay: Cytotoxicity against human MOLT4 cells after 48 hrs by SRB assay; details: MOLT-4, 48 h
Summary of the method: (§2)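 Five-dose screen, 10-fold or ½-log dilutions, compound stock in DMSO. Cells were in RPMI 1640 with 5% FBS and 2 mM glutamine at 5000–40,000 cells/well, preincubated 24 h, 37 °C, 5% CO₂, with a time-zero plate TCA-fixed. After 48 h drug exposure, cells were TCA-fixed and stained with 0.4% SRB, read at 515 nm. GI50, TGI and LC50 were derived from time-zero, control and test absorbances.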

RPMI-8226 = assay: Cytotoxicity against human RPMI8226 cells after 48 hrs by SRB assay; details: RPMI-8226, 48 h; summary of the method: as §2
EKVX = assay: Cytotoxicity against human EKVX cells after 48 hrs by SRB assay
Summary of the method: (§3)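 NCI 60-cell five-dose screen. Cells grown in RPMI 1640 with 5% FBS and 2 mM glutamine, plated at 5000–40,000 cells/well, and preincubated 24 h at 37 °C in 5% CO2. Time-zero plates fixed with TCA. Five serial dilutions of DMSO stock added, then 48 h exposure. TCA fixation, 0.4% SRB staining, absorbance read at 515 nm. GI50 from [(Ti−Tz)/(C−Tz)]×100 = 50.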

HOP-92 = assay: Cytotoxicity against human HOP92 cells after 48 hrs by SRB assay; details: HOP-92, 48 h; summary of the method: as §1
NCI-H226 = assay: Cytotoxicity against human NCI-H226 cells after 48 hrs by SRB assay; details: NCI-H226, 48 h; summary of the method: as §2
NCI-H23 = assay: Cytotoxicity against human NCI-H23 cells after 48 hrs by SRB assay; details: NCI-H23, 48 h; summary of the method: as §2
COLO 205 = assay: Cytotoxicity against human COLO205 cells after 48 hrs by SRB assay; details: COLO 205, 48 h; summary of the method: as §3
HCC 2998 = assay: Cytotoxicity against human HCC2998 cells after 48 hrs by SRB assay; details: HCC 2998, 48 h; summary of the method: as §3
HCT-15 = assay: Cytotoxicity against human HCT15 cells after 48 hrs by SRB assay; details: HCT-15, 48 h; summary of the method: as §3
SF-539 = assay: Cytotoxicity against human SF539 cells after 48 hrs by SRB assay; details: SF-539, 48 h; summary of the method: as §2
LOX IMVI = assay: Cytotoxicity against human LOXIMVI cells after 48 hrs by SRB assay; summary of the method: as §3
Malme-3M = assay: Cytotoxicity against human MALME-3M cells after 48 hrs by SRB assay; summary of the method: as §3
MDA-MB-435 = assay: Cytotoxicity against human MDA-MB-435 cells after 48 hrs by SRB assay; details: MDA-MB-435, 48 h; summary of the method: as §3
SK-MEL-2 = assay: Cytotoxicity against human SK-MEL-2 cells after 48 hrs by SRB assay; details: SK-MEL-2, 48 h; summary of the method: as §2
SK-MEL-28 = assay: Cytotoxicity against human SK-MEL-28 cells after 48 hrs by SRB assay; details: SK-MEL-28, 48 h; summary of the method: as §2
OVCAR-3 = assay: Cytotoxicity against human OVCAR3 cells after 48 hrs by SRB assay; details: OVCAR-3, 48 h; summary of the method: as §2
OVCAR-4 = assay: Cytotoxicity against human OVCAR4 cells after 48 hrs by SRB assay; details: OVCAR-4, 48 h; summary of the method: as §2
NCI/ADR-RES = assay: Cytotoxicity against human NCI/ADR-RES cells after 48 hrs by SRB assay; summary of the method: as §2
A498 = assay: Cytotoxicity against human A498 cells after 48 hrs by SRB assay; details: A498, 48 h; summary of the method: as §3
UO-31 = assay: Cytotoxicity against human UO31 cells after 48 hrs by SRB assay; details: UO-31, 48 h
Summary of the method: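 NCI 60-panel five-dose screen. Cells in RPMI 1640 with 5% FBS and 2 mM glutamine, plated at 5000–40,000 cells/well and preincubated 24 h at 37 °C under 5% CO2. Five 10-fold or half-log dilutions were added from a DMSO stock for 48 h. Cells were TCA-fixed (SR settled cells: 16% final), SRB-stained and read at 515 nm. GI50 was taken where (Ti−Tz)/(C−Tz)×100 = 50.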

MDA-MB-231 = assay: Cytotoxicity against human MDA-MB-231 cells after 48 hrs by SRB assay; details: MDA-MB-231, 48 h; summary of the method: as §3
Hs-578T = assay: Cytotoxicity against human Hs578T cells after 48 hrs by SRB assay; summary of the method: as §3
BT-549 = assay: Cytotoxicity against human BT549 cells after 48 hrs by SRB assay; details: BT-549, 48 h; summary of the method: as §3

## CSC1=Nc2c(c(C)c(-c3ccccc3)n2CCCN2CCCCC2)C2=NC(=O)CC(C)N12 (stereo not given)
HL-60(TB)
  GI50: 1.82 µM
HL-60(TB); read-out: pLC50 (the source's name) (converted)
  CC50: 8.32 µM
HL-60(TB); read-out: pTGI (converted)
  TGI: 3.89 µM
MOLT-4
  GI50: 2 µM
  LC50: 20.4 µM
MOLT-4; read-out: pTGI (converted)
  TGI: 5.13 µM
RPMI-8226
  GI50: 0.166 µM
  LC50: 4.27 µM
RPMI-8226; read-out: pTGI (converted)
  TGI: 1.2 µM
EKVX
  GI50: 3.02 µM
  LC50: > 100 µM
EKVX; read-out: pTGI (converted)
  TGI: 20 µM
HOP-92
  LC50: > 100 µM
NCI-H226
  GI50: 3.55 µM
  LC50: > 100 µM
NCI-H226; read-out: pTGI (converted)
  TGI: > 100 µM
NCI-H23
  GI50: 2.95 µM
  LC50: > 100 µM
NCI-H23; read-out: pTGI (converted)
  TGI: > 100 µM
COLO 205
  GI50: 1.26 µM
  LC50: 5.01 µM
COLO 205; read-out: pTGI (converted)
  TGI: 2.51 µM
HCC 2998
  GI50: 3.24 µM
  LC50: 61.7 µM
HCC 2998; read-out: pTGI (converted)
  TGI: 16.2 µM
HCT-15
  GI50: 4.47 µM
  LC50: > 100 µM
HCT-15; read-out: pTGI (converted)
  TGI: 28.2 µM
SF-539
  GI50: 6.46 µM
  LC50: > 100 µM
SF-539; read-out: pTGI (converted)
  TGI: 87.1 µM
LOX IMVI
  GI50: 3.02 µM
  LC50: 35.5 µM
LOX IMVI; read-out: pTGI (converted)
  TGI: 12.9 µM
Malme-3M
  GI50: 2.34 µM
  LC50: 53.7 µM
Malme-3M; read-out: pTGI (converted)
  TGI: 7.24 µM
MDA-MB-435
  GI50: 2.88 µM
  LC50: 58.9 µM
MDA-MB-435; read-out: pTGI (converted)
  TGI: 10.5 µM
SK-MEL-2
  GI50: 2.14 µM
  LC50: 20.9 µM
SK-MEL-2; read-out: pTGI (converted)
  TGI: 5.25 µM
SK-MEL-28
  GI50: 2.88 µM
  LC50: 36.3 µM
SK-MEL-28; read-out: pTGI (converted)
  TGI: 13.2 µM
OVCAR-3
  GI50: 2.4 µM
  LC50: 53.7 µM
OVCAR-3; read-out: pTGI (converted)
  TGI: 8.51 µM
OVCAR-4
  GI50: 2.57 µM
  LC50: > 100 µM
OVCAR-4; read-out: pTGI (converted)
  TGI: 17.8 µM
NCI/ADR-RES
  GI50: 17 µM
  LC50: > 100 µM
NCI/ADR-RES; read-out: pTGI (converted)
  TGI: 74.1 µM
A498
  GI50: 3.16 µM
  LC50: > 100 µM
A498; read-out: pTGI (converted)
  TGI: 9.12 µM
UO-31
  GI50: 5.01 µM
  LC50: 75.9 µM
UO-31; read-out: pTGI (converted)
  TGI: 24 µM
MDA-MB-231
  GI50: 1.82 µM
  LC50: > 100 µM
MDA-MB-231; read-out: pTGI (converted)
  TGI: 9.55 µM
Hs-578T
  GI50: 2.29 µM
  LC50: 97.7 µM
Hs-578T; read-out: pTGI (converted)
  TGI: 7.94 µM
BT-549
  GI50: 2.63 µM
  LC50: 85.1 µM
BT-549; read-out: pTGI (converted)
  TGI: 9.55 µM
